In ChEMBL document CHEMBL2321657, “In vitro efficiency of 9-(N-cinnamoylbutyl)aminoacridines against blood- and liver-stage malaria parasites” (Bioorg Med Chem Lett, 2013):

Tests used:
[1] = system: Plasmodium falciparum; assay: Antiplasmodial activity against ring stage of CQ-resistant Plasmodium falciparum W2 after 48 hrs by flow cytometric analysis; type: functional, organism-based; conditions: W2, 48 h
[2] = system: Plasmodium berghei; assay: Ratio of primaquine IC50 to compound IC50 for liver stage of Plasmodium berghei; type: functional
[3] = system: Huh-7; assay: Cytotoxicity against human HuH7 cells up to 5 uM after 48 hrs by cell confluence analysis; type: cell-based; conditions: huh-7, 48 h
[4] = system: Plasmodium berghei; assay: Antiplasmodial activity against liver stage of Plasmodium berghei expressing GFP-Luc infected in HuH7 cells incubated at 1 hr prior to infection followed by compound replenisment at 24 hrs post-infection measured after 48 hrs by Alamar blue assay; type: functional, organism-based; conditions: Huh-7, in the assay text read “luciferase bioluminescence assay” for “Alamar blue assay”
Outline: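 Huh7 human hepatoma cells infected with firefly luciferase-expressing P. berghei sporozoites in the presence of compound. Liver-stage infection load read as bioluminescence of cell lysates 48 h after infection. Primaquine included as the liver-stage reference.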

Structure (SMILES): O=C(/C=C/c1ccccc1)NCCCCNc1c2ccccc2nc2ccccc12
- IC50 [1]: 892 nM

Structure (SMILES): Cc1ccc(/C=C/C(=O)NCCCCNc2c3ccccc3nc3ccccc23)cc1
- IC50 [1]: 225 nM

Structure (SMILES): CC(C)c1ccc(/C=C/C(=O)NCCCCNc2c3ccccc3nc3ccccc23)cc1
- IC50 [1]: 126 nM

Structure (SMILES): COc1ccc(/C=C/C(=O)NCCCCNc2c3ccccc3nc3ccccc23)cc1
- Ratio IC50 [2]: 3
- Activity [3]: Non-toxic
- IC50 [4]: 3200 nM
- IC50 [1]: 138 nM

Structure (SMILES): O=C(/C=C/c1cccc(F)c1)NCCCCNc1c2ccccc2nc2ccccc12
- IC50 [1]: 345 nM

Structure (SMILES): O=C(/C=C/c1ccc(F)cc1)NCCCCNc1c2ccccc2nc2ccccc12
- Activity [3]: Non-toxic
- IC50 [1]: 145 nM

Structure (SMILES): O=C(/C=C/c1cccc([N+](=O)[O-])c1)NCCCCNc1c2ccccc2nc2ccccc12
- IC50 [1]: 142 nM

Structure (SMILES): CCN(CC)CCCC(C)Nc1ccnc2cc(Cl)ccc12 (stereo not drawn) [CHLOROQUINE]
- IC50 [4]: > 15000 nM

Structure (SMILES): COc1cc(NC(C)CCCN)c2ncccc2c1 (stereo not drawn) [PRIMAQUINE]
- IC50 [4]: 8000 nM
